From ChEMBL document CHEMBL4007469, “Design and synthesis of dalbergin analogues and evaluation of anti-osteoporotic activity” (Bioorg Med Chem Lett, 2017)
The source made the active and inactive calls. The calls are words filed in the database; no cut-off is given here.

Tests used:
Mus musculus [1] = assay: Anti-osteoporotic activity in ovariectomized postmenopausal Balb/c mouse model assessed as improvement in micro-artchitectural parameter in tibia by measuring trabecular number at 1 mg/kg, po qd via gavage for 6 weeks by micro CT-scan analysis (reference value: 1.49 +/- 0.25 /millimeter); assay type: functional
Summary of the method: (§1)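 Female Balb/c mice, 8 weeks old, ovariectomized, 6 weeks osteopenia development, then 1.0 mg/kg/day or gum acacia vehicle by oral gavage once daily for 6 weeks (sham, OVx and treated groups). Bones collected after sacrifice for micro-CT of trabecular microarchitecture (BV/TV, Tb.N, Tb.Th, Tb.Sp, SMI) and biomechanical testing of femur and vertebrae (energy, stiffness); mean ± SE versus OVx.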

Mus musculus [2] = assay: Estrogenic effect in uterine of ovariectomized postmenopausal Balb/c mouse model assessed as uterine weight at 1 mg/kg, po qd via gavage for 6 weeks (reference value: 0.025 +/- 0.02 mg); assay type: ADME, organism-based; details: in vivo, 1008 h
Mus musculus [3] = assay: Anti-osteoporotic activity in ovariectomized postmenopausal Balb/c mouse model assessed as bone formation rate at 1 mg/kg, po qd via gavage for 6 weeks by fluorochromes tetracycline and calcein labeling based histomorphometric analysis (reference value: 0.098 +/- 0.01 um3.um2/day); assay type: functional
Mus musculus [4] = assay: Osteogenic activity in Balb/c mouse drill-hole fracture model assessed as increase in OCN mRNA level at 1 mg/kg, po qd via gavage for 21 days by RT-PCR method relative to control
Mus musculus [5] = assay: Osteogenic activity in Balb/c mouse drill-hole fracture model assessed as increase in BMP2 mRNA level at 1 mg/kg, po qd via gavage for 21 days by RT-PCR method
Mus musculus [6] = assay: Anti-osteoporotic activity in ovariectomized postmenopausal Balb/c mouse model assessed as femur bone breaking strength by measuring energy at 1 mg/kg, po qd via gavage for 6 weeks by micro CT-scan analysis (reference value: 2.6 +/- 0.18 mJ); assay type: functional; summary of the method: as §1
Mus musculus [7] = assay: Anti-osteoporotic activity in ovariectomized postmenopausal Balb/c mouse model assessed as improvement in micro-artchitectural parameter in tibia by measuring trabecular thickness at 1 mg/kg, po qd via gavage for 6 weeks by micro CT-scan analysis (reference value: 0.0475 +/- 0.0005 millimeter); assay type: functional; summary of the method: as §1
Mus musculus [8] = assay: Osteogenic activity in Balb/c mouse drill-hole fracture model assessed as trabecular number at 1 mg/kg, po qd via gavage for 21 days by micro-CT method (reference value: 2.194 +/- 0.265 /millimeter)
Mus musculus [9] = assay: In vivo induction of osteogenesis in Balb/c mouse assessed as increase in mineral appositional rate in calvaria at 0.1 to 1 mg/kg/day, sc over calvarial surface for 5 consecutive days by fluorochromes tetracycline and calcein labeling based histomorphometric analysis; assay type: functional, organism-based
Summary of the method: (§2)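 Three-week-old Balb/c mice (3 per group) injected subcutaneously over the calvarial surface daily for 5 consecutive days at 0.1, 0.5, 1 and 5 mg/kg/day. Calvaria fixed in 4% formaldehyde, paraffin-embedded, H&E-stained; tetracycline and calcein (20 mg/kg each, ip) given for MAR/BFR histomorphometry; calvarial mRNA by RT-PCR. Mean ± SE, three independent experiments, versus untreated.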

Mus musculus [10] = assay: Anti-osteoporotic activity in ovariectomized postmenopausal Balb/c mouse model assessed as vertebrae compressive strength by measuring stiffness at 1 mg/kg, po qd via gavage for 6 weeks by micro CT-scan analysis (reference value: 345.7 +/- 5.08 N/mm); assay type: functional; summary of the method: as §1
Mus musculus [11] = assay: In vivo induction of osteogenesis in Balb/c mouse assessed as increase in ALP mRNA level in calvaria at 1 mg/kg/day, sc over calvarial surface for 5 consecutive days by RT-PCR method relative to control; assay type: functional; summary of the method: as §2
Mus musculus [12] = assay: Osteogenic activity in Balb/c mouse drill-hole fracture model assessed as increase in Sox9 mRNA level at 1 mg/kg, po qd via gavage for 21 days by RT-PCR method
Mus musculus [13] = assay: Osteogenic activity in Balb/c mouse drill-hole fracture model assessed as increase in COL1 mRNA level at 1 mg/kg, po qd via gavage for 21 days by RT-PCR method relative to control
Mus musculus [14] = assay: Anti-osteoporotic activity in ovariectomized postmenopausal Balb/c mouse model assessed as improvement in micro-artchitectural parameter in tibia by measuring structural model index at 1 mg/kg, po qd via gavage for 6 weeks by micro CT-scan analysis (reference value: 2.32 +/- 0.08); assay type: functional; summary of the method: as §1
Mus musculus [15] = assay: Anti-osteoporotic activity in ovariectomized postmenopausal Balb/c mouse model assessed as mineral apposition rate at 1 mg/kg, po qd via gavage for 6 weeks by fluorochromes tetracycline and calcein labeling based histomorphometric analysis (reference value: 0.099 +/- 0.01 umeter/day); assay type: functional
Mus musculus [16] = assay: Anti-osteoporotic activity in ovariectomized postmenopausal Balb/c mouse model assessed as improvement in micro-artchitectural parameter in vertebrae by measuring structural model index at 1 mg/kg, po qd via gavage for 6 weeks by micro CT-scan analysis (reference value: 1.78 +/- 0.08); assay type: functional; summary of the method: as §1
Mus musculus [17] = assay: In vivo induction of osteogenesis in Balb/c mouse assessed as increase in OCN mRNA level in calvaria at 1 mg/kg/day, sc over calvarial surface for 5 consecutive days by RT-PCR method relative to control; assay type: functional; summary of the method: as §2
Mus musculus [18] = assay: Anti-osteoporotic activity in ovariectomized postmenopausal Balb/c mouse model assessed as improvement in micro-artchitectural parameter in vertebrae by measuring trabecular number at 1 mg/kg, po qd via gavage for 6 weeks by micro CT-scan analysis (reference value: 2.24 +/- 0.16 /millimeter); assay type: functional; summary of the method: as §1
Mus musculus [19] = assay: In vivo induction of osteogenesis in Balb/c mouse assessed as bone formation at 0.5 to 1 mg/kg/day, sc over calvarial surface for 5 consecutive days by hematoxylin and eosin staining based fluorescence microscopic method; assay type: functional, organism-based; summary of the method: as §2
Mus musculus [20] = assay: Osteogenic activity in Balb/c mouse drill-hole fracture model assessed as structure model index at 1 mg/kg, po qd via gavage for 21 days by micro-CT method (reference value: 2.585 +/- 0.387)
Mus musculus [21] = assay: Anti-osteoporotic activity in ovariectomized postmenopausal Balb/c mouse model assessed as decrease in TRAP mRNA expression at 1 mg/kg, po qd via gavage for 6 weeks by RT-PCR method; assay type: functional, organism-based
Summary of the method: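 Eight-week-old female Balb/c mice, ovariectomized and left 6 weeks for osteopenia to develop; groups sham+vehicle, OVx+vehicle, OVx+1.0 mg/kg/day, dosed once daily by oral gavage for 6 weeks in gum acacia/distilled water vehicle. Mice kept at 21°C, 12 h light/dark, chow and water ad libitum. Femoral bone mRNA or serum measured after sacrifice; mean ± SE versus OVx group.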

Mus musculus [22] = assay: Anti-osteoporotic activity in ovariectomized postmenopausal Balb/c mouse model assessed as vertebrae compressive strength by measuring energy at 1 mg/kg, po qd via gavage for 6 weeks by micro CT-scan analysis (reference value: 224.75 +/- 1.06 mJ); assay type: functional; summary of the method: as §1

Q: Which Activity (Mus musculus [1]) does the source give for `COc1cc2oc(=O)cc(-c3ccccc3)c2cc1OCCCCCN1CCN(C)CC1` here?
A: The Activity was 2.7 /millimeter.

Q: And the Activity (Mus musculus [2])?
A: The Activity was 0.032 mg.

Q: What about the Activity (Mus musculus [3]) of the same compound?
A: Its Activity is 0.163 um3.um2/day.

Q: What about the “fold change (FC)” value (Mus musculus [4]) of the same compound?
A: The value was 6.

Q: And the Activity (Mus musculus [5])?
A: The Activity was “Active”.

Q: And the Activity (Mus musculus [6])?
A: Its Activity is 4.55 mJ.

Q: And the Activity (Mus musculus [7])?
A: The Activity was 0.052 mm.

Q: And the Activity (Mus musculus [8])?
A: The Activity was 3.442 /millimeter.

Q: What about the Activity (Mus musculus [9]) of the same compound?
A: Its Activity is “Active”.

Q: What about the Activity (Mus musculus [10]) of the same compound?
A: Its Activity is 381.35 N/mm.

Q: What about the “fold change (FC)” value (Mus musculus [11]) of the same compound?
A: The value was 5.

Q: And the Activity (Mus musculus [12])?
A: Its Activity is “Active”.

Q: And the “fold change (FC)” value (Mus musculus [13])?
A: The value was 6.

Q: And the Activity_index (Mus musculus [14])?
A: Its Activity_index is 1.84.

Q: And the Activity (Mus musculus [15])?
A: Its Activity is 0.177 micrometer/day.

Q: And the Activity_index (Mus musculus [16])?
A: Its Activity_index is 1.07.

Q: And the “fold change (FC)” value (Mus musculus [17])?
A: The value was 4.

Q: And the Activity (Mus musculus [18])?
A: The Activity was 4.63 /millimeter.

Q: What about the Activity (Mus musculus [19]) of the same compound?
A: Its Activity is “Active”.

Q: And the Activity_index (Mus musculus [20])?
A: Its Activity_index is 0.496.

Q: What about the Activity (Mus musculus [21]) of the same compound?
A: The Activity was “Active”.

Q: And the Activity (Mus musculus [22])?
A: The Activity was 262.55 mJ.
